“And” between values parts separate entries of the source, which are not always exact repeats. Equal values may be shown once.
System: Fibroblast
Assay: Multiplex assay against human fibroblast
Format: toxicity, cell-based
Conditions: number of replicates 2
How it was run: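 Live cells were stained at seeding with Hoechst33342, BioTracker Green Microtubule Cytoskeleton Dye, MitoTracker Red and Annexin V Alexa Fluor 680. Following compound addition, they were imaged on a CQ1 microscope at 37°C and 5% CO2 and gated by CellPathfinder machine learning into Hoechst high-intensity objects or normal cells, with normal cells split into healthy, pyknosed or fragmented nuclei and pyknosed cells into mitotic or apoptotic. Tubulin, mitochondrial-mass and membrane-permeability phenotypes are per cents of healthy-nucleus cells.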

[1] = 12 h, 1 µM, compound concentration 1 uM
[2] = 12 h, 10 µM, compound concentration 10 uM
[3] = 24 h, 1 µM, compound concentration 1 uM
[4] = 24 h, 10 µM, compound concentration 10 uM
[5] = 48 h, 1 µM, compound concentration 1 uM
[6] = 48 h, 10 µM, compound concentration 10 uM

## CS(=O)(=O)c1ccc(C(=O)Nc2cccc(COc3ccc(Br)cc3CN3CC[C@H](O)C3)c2)cc1.O=CO
[1]
  Population Fragmented Nuclei (%): 13% and 4%
  Population Healthy Nuclei (%): 48% and 65%
  Population Hoechst High Intensity Objects (%): 0%
  Population Mitotic Cells (%): 52%
  Population Normal (%): 100%
  Population Pyknosed Nuclei (%): 37% and 30%
  Total Cell Count: 166 and 138
[2]
  Population Fragmented Nuclei (%): 15% and 22%
  Population Healthy Nuclei (%): 55% and 64%
  Population Hoechst High Intensity Objects (%): 0%
  Population Mitotic Cells (%): 51%
  Population Normal (%): 100%
  Population Pyknosed Nuclei (%): 30%
  Total Cell Count: 180 and 311
[3]
  Population Fragmented Nuclei (%): 9% and 14%
  Population Healthy Nuclei (%): 54% and 50%
  Population Hoechst High Intensity Objects (%): 0%
  Population Normal (%): 100% and 99%
  Total Cell Count: 142 and 175
[4]
  Population Fragmented Nuclei (%): 18% and 28%
  Population Healthy Nuclei (%): 57% and 60%
  Population Hoechst High Intensity Objects (%): 0%
  Population Mitotic Cells (%): 29% and 31%
  Population Normal (%): 99%
  Population Pyknosed Nuclei (%): 10%
  Total Cell Count: 214 and 336
[5]
  Population Fragmented Nuclei (%): 14% and 21%
  Population Healthy Nuclei (%): 55% and 59%
  Population Hoechst High Intensity Objects (%): 0% and 1%
  Population Mitotic Cells (%): 36% and 22%
  Population Normal (%): 100% and 98%
  Population Pyknosed Nuclei (%): 29% and 19%
  Total Cell Count: 147 and 164
[6]
  Population Fragmented Nuclei (%): 28% and 31%
  Population Healthy Nuclei (%): 62% and 61%
  Population Hoechst High Intensity Objects (%): 0%
  Population Mitotic Cells (%): 4% and 13%
  Population Normal (%): 100% and 99%
  Population Pyknosed Nuclei (%): 9%
  Total Cell Count: 253 and 402

## C[C@@H]1CC[C@@]2(OC1)O[C@H]1[C@@H](O)[C@H]3[C@@H]4CC[C@H]5C[C@@H](O[C@@H]6O[C@H](CO)[C@H](O[C@@H]7O[C@H](CO)C(O)[C@H](O[C@@H]8OC[C@@H](O)[C@H](O)[C@H]8O)[C@H]7O[C@@H]7O[C@H](CO)[C@H](O)[C@H](O[C@@H]8O[C@H](CO)[C@@H](O)[C@H](O)[C@H]8O)[C@H]7O)[C@H](O)[C@H]6O)[C@H](O)C[C@]5(C)[C@H]4CC[C@]3(C)[C@H]1[C@@H]2C (some centres not stated) [DIGITONIN]
[2]
  Population Apoptotic (%): 44% and 47% and 48% and 42%
  Population Fragmented Nuclei (%): 9% and 12% and 13% and 8%
  Population Healthy Nuclei (%): 76% and 61% and 68% and 72%
  Population Hoechst High Intensity Objects (%): 0%
  Population Membrane Permeable-Phenotype (%): 6% and 4% and 1%
  Population Mitochondria Different-Phenotype (%): 0% and 1% and 2%
  Population Mitotic Cells (%): 56% and 52% and 51% and 57%
  Population Normal (%): 100%
  Population Pyknosed Nuclei (%): 13% and 26% and 18% and 19%
  Population Tubulin-Different-Phenotype (%): 10% and 4% and 8% and 6%
  Total Cell Count: 181 and 157 and 188 and 182
[4]
  Population Apoptotic (%): 55% and 53% and 47% and 66%
  Population Fragmented Nuclei (%): 11% and 12%
  Population Healthy Nuclei (%): 77% and 55% and 71% and 69%
  Population Hoechst High Intensity Objects (%): 0% and 1%
  Population Membrane Permeable-Phenotype (%): 6% and 2%
  Population Mitochondria Different-Phenotype (%): 0% and 1% and 3%
  Population Mitotic Cells (%): 45% and 46% and 52% and 33%
  Population Normal (%): 100% and 98%
  Population Pyknosed Nuclei (%): 11% and 32% and 17%
  Population Tubulin-Different-Phenotype (%): 11% and 3% and 7% and 12%
  Total Cell Count: 171 and 168 and 198 and 188
[6]
  Population Apoptotic (%): 90% and 64% and 75% and 60%
  Population Fragmented Nuclei (%): 12% and 14% and 15%
  Population Healthy Nuclei (%): 81% and 64% and 68%
  Population Hoechst High Intensity Objects (%): 0%
  Population Membrane Permeable-Phenotype (%): 5% and 1% and 7%
  Population Mitochondria Different-Phenotype (%): 0% and 1%
  Population Normal (%): 100% and 99%
  Population Tubulin-Different-Phenotype (%): 6% and 5%
  Total Cell Count: 169 and 162 and 205 and 188

## C[C@@H](Oc1cc(-n2cnc3ccc(OC4CCN(C)CC4)cc32)sc1C(N)=O)c1ccccc1Cl [GSK-579289A]
[1]
  Population Apoptotic (%): 45% and 36%
  Population Fragmented Nuclei (%): 21% and 15%
  Population Healthy Nuclei (%): 62% and 60%
  Population Hoechst High Intensity Objects (%): 0%
  Population Membrane Permeable-Phenotype (%): 7% and 10%
  Population Mitochondria Different-Phenotype (%): 1% and 3%
  Population Mitotic Cells (%): 54% and 63%
  Population Normal (%): 99% and 100%
  Population Pyknosed Nuclei (%): 15% and 24%
  Population Tubulin-Different-Phenotype (%): 40% and 48%
  Total Cell Count: 296 and 182
[2]
  Population Apoptotic (%): 40% and 46%
  Population Fragmented Nuclei (%): 13% and 23%
  Population Healthy Nuclei (%): 60% and 59%
  Population Hoechst High Intensity Objects (%): 0%
  Population Membrane Permeable-Phenotype (%): 5% and 13%
  Population Mitochondria Different-Phenotype (%): 12% and 13%
  Population Mitotic Cells (%): 59% and 53%
  Population Normal (%): 100%
  Population Pyknosed Nuclei (%): 26% and 17%
  Population Tubulin-Different-Phenotype (%): 84% and 85%
  Total Cell Count: 323 and 282
[3]
  Population Apoptotic (%): 54% and 58%
  Population Fragmented Nuclei (%): 18% and 23%
  Population Healthy Nuclei (%): 63% and 57%
  Population Hoechst High Intensity Objects (%): 1% and 0%
  Population Membrane Permeable-Phenotype (%): 3% and 2%
  Population Mitochondria Different-Phenotype (%): 3% and 5%
  Population Mitotic Cells (%): 45% and 41%
  Population Normal (%): 98% and 99%
  Population Pyknosed Nuclei (%): 18% and 19%
  Population Tubulin-Different-Phenotype (%): 43% and 40%
  Total Cell Count: 282 and 205
[4]
  Population Apoptotic (%): 79% and 73%
  Population Fragmented Nuclei (%): 16% and 25%
  Population Healthy Nuclei (%): 46% and 50%
  Population Hoechst High Intensity Objects (%): 0%
  Population Membrane Permeable-Phenotype (%): 2% and 6%
  Population Mitochondria Different-Phenotype (%): 38% and 39%
  Population Mitotic Cells (%): 20% and 26%
  Population Normal (%): 100% and 99%
  Population Pyknosed Nuclei (%): 37% and 23%
  Population Tubulin-Different-Phenotype (%): 88% and 92%
  Total Cell Count: 281 and 274
[5]
  Population Apoptotic (%): 65% and 85%
  Population Fragmented Nuclei (%): 21% and 25%
  Population Healthy Nuclei (%): 64% and 61%
  Population Hoechst High Intensity Objects (%): 1% and 0%
  Population Membrane Permeable-Phenotype (%): 4%
  Population Mitochondria Different-Phenotype (%): 2% and 5%
  Population Mitotic Cells (%): 34% and 14%
  Population Normal (%): 98% and 99%
  Population Pyknosed Nuclei (%): 14% and 12%
  Population Tubulin-Different-Phenotype (%): 44% and 38%
  Total Cell Count: 307 and 222
[6]
  Population Apoptotic (%): 97% and 94%
  Population Fragmented Nuclei (%): 18% and 24%
  Population Healthy Nuclei (%): 22% and 18%
  Population Hoechst High Intensity Objects (%): 1% and 0%
  Population Mitochondria Different-Phenotype (%): 46% and 48%
  Population Mitotic Cells (%): 2% and 5%
  Population Normal (%): 98% and 99%
  Population Pyknosed Nuclei (%): 58% and 57%
  Population Tubulin-Different-Phenotype (%): 77% and 93%
  Total Cell Count: 199 and 171

## COc1nc2ccc([C@@](O)(c3ccc(Cl)cc3)c3cncn3C)cc2c(Cl)c1Cc1ccc(-n2cccn2)cc1 [JNJ-53721590]
[1]
  Population Apoptotic (%): 30%
  Population Fragmented Nuclei (%): 6% and 11%
  Population Healthy Nuclei (%): 68% and 55%
  Population Hoechst High Intensity Objects (%): 0%
  Population Membrane Permeable-Phenotype (%): 9% and 11%
  Population Mitochondria Different-Phenotype (%): 2% and 1%
  Population Mitotic Cells (%): 69%
  Population Normal (%): 100%
  Population Pyknosed Nuclei (%): 24% and 32%
  Population Tubulin-Different-Phenotype (%): 38% and 37%
  Total Cell Count: 210 and 189
[2]
  Population Apoptotic (%): 37% and 45%
  Population Fragmented Nuclei (%): 14% and 7%
  Population Healthy Nuclei (%): 63% and 67%
  Population Hoechst High Intensity Objects (%): 0%
  Population Membrane Permeable-Phenotype (%): 20%
  Population Mitochondria Different-Phenotype (%): 5% and 3%
  Population Mitotic Cells (%): 62% and 55%
  Population Normal (%): 99% and 100%
  Population Pyknosed Nuclei (%): 21% and 24%
  Population Tubulin-Different-Phenotype (%): 73%
  Total Cell Count: 206 and 241
[3]
  Population Apoptotic (%): 62% and 56%
  Population Fragmented Nuclei (%): 6% and 14%
  Population Healthy Nuclei (%): 68% and 62%
  Population Hoechst High Intensity Objects (%): 0%
  Population Membrane Permeable-Phenotype (%): 3% and 10%
  Population Mitochondria Different-Phenotype (%): 2% and 9%
  Population Mitotic Cells (%): 37% and 43%
  Population Normal (%): 100%
  Population Pyknosed Nuclei (%): 25% and 23%
  Population Tubulin-Different-Phenotype (%): 31% and 37%
  Total Cell Count: 199 and 197
[4]
  Population Apoptotic (%): 51% and 70%
  Population Fragmented Nuclei (%): 20% and 12%
  Population Healthy Nuclei (%): 62% and 60%
  Population Hoechst High Intensity Objects (%): 0%
  Population Membrane Permeable-Phenotype (%): 9% and 6%
  Population Mitochondria Different-Phenotype (%): 18% and 20%
  Population Mitotic Cells (%): 48% and 29%
  Population Normal (%): 100% and 99%
  Population Pyknosed Nuclei (%): 16% and 27%
  Population Tubulin-Different-Phenotype (%): 75% and 69%
  Total Cell Count: 218 and 241
[5]
  Population Apoptotic (%): 85% and 72%
  Population Fragmented Nuclei (%): 10% and 13%
  Population Healthy Nuclei (%): 72% and 67%
  Population Hoechst High Intensity Objects (%): 0%
  Population Membrane Permeable-Phenotype (%): 3% and 2%
  Population Mitochondria Different-Phenotype (%): 0% and 1%
  Population Mitotic Cells (%): 14% and 27%
  Population Normal (%): 100%
  Population Pyknosed Nuclei (%): 17% and 19%
  Population Tubulin-Different-Phenotype (%): 20% and 15%
  Total Cell Count: 205
[6]
  Population Apoptotic (%): 87%
  Population Fragmented Nuclei (%): 26% and 18%
  Population Healthy Nuclei (%): 64%
  Population Hoechst High Intensity Objects (%): 0%
  Population Membrane Permeable-Phenotype (%): 1% and 2%
  Population Mitochondria Different-Phenotype (%): 7% and 8%
  Population Mitotic Cells (%): 12%
  Population Normal (%): 99% and 100%
  Population Pyknosed Nuclei (%): 9% and 16%
  Population Tubulin-Different-Phenotype (%): 63% and 53%
  Total Cell Count: 247 and 282

Source: ChEMBL document CHEMBL5303300, “EUbOPEN Chemogenomics Library - Multiplex” (2023)
